For 3 molecules, Activity results are on record in ChEMBL document CHEMBL1145471, “Small molecule regulators of autophagy identified by an image-based high-throughput screen” (Proc Natl Acad Sci U S A, 2007).

Calls of active or inactive are those of the source. The rule behind the calls is not given here.

Experiment [1] has as its system H4. Description: Increase in ratio of light chain 3 subunit 2 to light chain 3 subunit 1 in human H4 cells at 4.8 uM after 4 hrs by Western blot. It is filed as functional, cell-based. The method, boiled down: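 H4 cells were treated with each compound for 4 h, then lysed. Lysates were immunoblotted with anti-LC3 antibody, with actin as loading control. LC3II and LC3I bands were compared as an LC3II/LC3I ratio.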
In general terms: Immunoblotting shows a protein as a band on a membrane.

Experiment [2] has as its target Serine/threonine-protein kinase mTOR (Homo sapiens, UniProt P42345). Description: Effect on mTOR phosphorylation in human H4 cells at 4.8 uM after 4 hrs. Type of experiment: cell-based. In a few lines: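 H4 cells exposed to compound for 4 h. Lysates analysed by Western blot with anti-phospho and anti-total mTOR antibodies, with actin as loading control. Rapamycin served as reference.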

For experiment [3], the system named is H4. Put plainly: Increase in light chain 3-GFP+ autophagosome vesicle area per cell in human H4 cells at 4.8 uM after 24 hrs by high throughput fluorescence microscopy relative to control. It is filed as functional. The method, boiled down:
(§1)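 H4 cells stably expressing LC3-GFP, seeded in 96-well plates and exposed to compound for 24 h; screening concentrations were 3–12 μM, with rapamycin 0.22 μM and bafilomycin A1 0.40 μM. Cells fixed in 4% paraformaldehyde and stained with 3 μg/ml DAPI. Number, size and intensity of LC3-GFP spots measured by high-throughput fluorescence microscopy and expressed as percent of DMSO-treated wells. Rapamycin was the positive control. Triplicate wells, mean ± SD; experiments repeated three times.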

Experiment [4] concerns H4. Put plainly: Increase in long-lived protein degradation in human H4 cells after 1 hr relative to control. Type of experiment: functional. More on the design: concentration or dose not given beside the values.
In experiment [5] the test system is H4. Description: Increase in long-lived protein degradation in human H4 cells after 2 hrs relative to control. Type of experiment: functional. Further details: concentration or dose not given beside the values.
The subject of experiment [6] is H4. Description: Increase in long-lived protein degradation in human H4 cells after 4 hrs relative to control. Further details: concentration or dose not given beside the values. Type of experiment: functional.
For experiment [7], the system named is H4. Description: Increase in FYVE-RFP+ vesicle intensity per cell in human H4 cells after 4 hrs relative to control. More on the design: concentration or dose not given beside the values. Type of experiment: functional. The method, boiled down: (§2)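 H4 cells stably expressing FYVE-RFP (H4-FYVE), grown in DMEM with 10% FBS, penicillin/streptomycin and 2 mM L-glutamine at 37°C, 5% CO2, seeded in 96-well plates and exposed to compound. Fixed in 4% paraformaldehyde, nuclei stained with 3 μg/ml DAPI, FYVE-RFP+ vesicles quantified by high-throughput fluorescence microscopy against DMSO control. Triplicate wells, mean ± SD.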

Experiment [8] relates to H4. Description: Increase in light chain 3-GFP+ autophagosome vesicle intensity per cell in human H4 cells at 4.8 uM after 24 hrs by high throughput fluorescence microscopy relative to control. It is filed as functional. In a few lines:
(§3)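 H4 cells stably expressing LC3-GFP were grown in DMEM with 10% FBS and 2 mM L-glutamine at 37°C, 5% CO2. They were exposed to each compound for 24 h, with DMSO as negative and rapamycin as positive control. Cells were then fixed in 4% paraformaldehyde and stained with 3 μg/ml DAPI. High-throughput fluorescence imaging scored LC3-GFP spot number, size and intensity, expressed relative to DMSO. Mean ± SD of triplicates; experiments repeated three times.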

Experiment [9] has as its system H4. Put plainly: Increase in FYVE-RFP+ vesicle intensity per cell in human H4 cells after 8 hrs relative to control. Type of experiment: functional. Further details: concentration or dose not given beside the values. The method, boiled down: as §2
The subject of experiment [10] is H4. Put plainly: Increase in FYVE-RFP+ vesicle intensity per cell in human H4 cells after 2 hrs relative to control. Further details: concentration or dose not given beside the values. Type of experiment: functional. The method, boiled down:
as §2

The subject of experiment [11] is H4. Put plainly: Increase in long-lived protein degradation in human H4 cells after 24 hrs relative to control. It is filed as functional. More on the design: concentration or dose not given beside the values.
Experiment [12] concerns H4. Put plainly: Increase in light chain 3-GFP+ autophagosome vesicle number per cell in human H4 cells at 4.8 uM after 24 hrs by high throughput fluorescence microscopy relative to control. Type of experiment: functional. In a few lines:
as §3

Experiment [13] has as its system H4. Description: Induction of light chain 3-GFP level in human H4 cells at 4.8 uM after 24 hrs by high throughput fluorescence microscopy relative to control. It is filed as functional. The method, boiled down:
(§4)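 H4 cells stably expressing LC3-GFP, grown in DMEM with 10% FBS, penicillin/streptomycin and 2 mM L-glutamine at 37°C, 5% CO2. Cells were seeded in 96-well plates and exposed to library compounds at 3–12 μM for 24 h, then fixed in 4% paraformaldehyde and stained with 3 μg/ml DAPI. LC3-GFP spot number, size and intensity were measured by high-throughput fluorescence microscopy and expressed relative to DMSO. Triplicates, mean ± SD.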

Experiment [14] relates to H4. Put plainly: Effect on FYVE-RFP+ vesicle intensity per cell in human H4 cells after 8 hrs relative to control. Further details: concentration or dose not given beside the values. It is filed as functional. In a few lines: as §2
For experiment [15], the system named is H4. Description: Effect on FYVE-RFP+ vesicle intensity per cell in human H4 cells after 2 hrs relative to control. It is filed as functional. Further details: concentration or dose not given beside the values. In a few lines: as §2
The subject of experiment [16] is H4. Put plainly: Induction of light chain 3-GFP level in human H4 cells at 5.7 uM after 24 hrs by high throughput fluorescence microscopy relative to control. Type of experiment: functional. In a few lines:
(§5)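 H4 cells stably expressing LC3-GFP, kept in DMEM/10% FBS at 37°C, 5% CO2, were seeded in 96-well plates and exposed to compound for 24 h. Cells were then fixed in 4% paraformaldehyde and stained with 3 μg/ml DAPI. Automated fluorescence microscopy scored the number, size and intensity of LC3-GFP spots. Values are percent of DMSO wells, in triplicate, mean ± SD. Rapamycin served as positive control.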

Experiment [17] concerns H4. Description: Increase in light chain 3-GFP+ autophagosome vesicle intensity per cell in human H4 cells at 5.7 uM after 24 hrs by high throughput fluorescence microscopy relative to control. Type of experiment: functional. The method, boiled down:
(§6)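 H4 cells stably expressing LC3-GFP, seeded in 96-well plates and exposed to compound for 24 h; fixed in 4% paraformaldehyde, nuclei stained with 3 μg/ml DAPI. Automated fluorescence microscopy scored number, size and intensity of LC3-GFP spots; values expressed relative to DMSO-treated wells, rapamycin positive control. Triplicate wells, mean ± SD; experiments repeated three times.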

The test system of experiment [18] is H4. Put plainly: Effect on FYVE-RFP+ vesicle intensity per cell in human H4 cells after 4 hrs relative to control. It is filed as functional. Further details: concentration or dose not given beside the values. In a few lines: as §2
Experiment [19] relates to H4. Description: Increase in light chain 3-GFP+ autophagosome vesicle number per cell in human H4 cells at 5.7 uM after 24 hrs by high throughput fluorescence microscopy relative to control. Type of experiment: functional. In a few lines:
as §5

Experiment [20] relates to H4. Description: Increase in light chain 3-GFP+ autophagosome vesicle area per cell in human H4 cells at 5.7 uM after 24 hrs by high throughput fluorescence microscopy relative to control. Type of experiment: functional. In a few lines: as §6
Experiment [21] relates to H4. Put plainly: Induction of light chain 3-GFP level in human H4 cells at 4.4 uM after 24 hrs by high throughput fluorescence microscopy relative to control. Type of experiment: functional. The method, boiled down: as §4
The subject of experiment [22] is H4. Description: Increase in light chain 3-GFP+ autophagosome vesicle intensity per cell in human H4 cells at 4.4 uM after 24 hrs by high throughput fluorescence microscopy relative to control. It is filed as functional. The method, boiled down: as §3
Experiment [23] concerns H4. Put plainly: Increase in light chain 3-GFP+ autophagosome vesicle area per cell in human H4 cells at 4.4 uM after 24 hrs by high throughput fluorescence microscopy relative to control. Type of experiment: functional. In a few lines:
as §1

In experiment [24] the test system is H4. Put plainly: Induction of autophagy in human H4 cells. Type of experiment: functional, cell-based.
Experiment [25] deals with H4. Put plainly: Increase in light chain 3-GFP+ autophagosome vesicle number per cell in human H4 cells at 4.4 uM after 24 hrs by high throughput fluorescence microscopy relative to control. Type of experiment: functional. In a few lines: as §3

Turning to `COC(=O)C1=C(C)NC(C)=C(C(=O)OCCN(C)Cc2ccccc2)C1c1cccc([N+](=O)[O-])c1` (stereo unspecified) [NICARDIPINE], the result with H4 [1] was Active. In addition, the result in experiment [2] was inactive. Further, the Activity is on record as 197.46% in the experiment on H4 [3]; 84.62% with H4 [4]; 126.59% in the experiment on H4 [5]; 122.6% in the experiment with H4 [6]; 112.51% in the experiment with H4 [7]; 229.64% with H4 [8]. The Activity in the experiment with H4 [9] is given as 104.77%; in the experiment on H4 [10], 132.05%; with H4 [11], 121.03%; in the experiment on H4 [12], 169.02%; in the experiment with H4 [13], 131.58%.

On to `CC(C)(O)[C@H]1O[C@H]2CC[C@@]3(C)[C@@](O)(CC[C@H]4Cc5c([nH]c6ccccc56)[C@@]43C)C2=CC1=O` [PAXILLINE], for which the Activity with H4 [14] stood at 56.82%; with H4 [15] it was 100.56%; in the experiment with H4 [16] it was 119.79%; with H4 [4], 100.56%; in the experiment with H4 [17] it was 205.83%; in the experiment with H4 [5], 112.34%. In addition, the Activity in the experiment with H4 [18] stood at 52.37%; in the experiment on H4 [6], 106.27%; with H4 [19], 162.66%; with H4 [11], 102.35%; in the experiment on H4 [20] it was 185.52%.

On to `CC/C(=C(\c1ccccc1)c1ccc(OCCN(C)C)cc1)c1ccccc1` [TAMOXIFEN], for which the Activity with H4 [14] worked out at 85.37%; with H4 [15], 77.66%; in the experiment on H4 [21], 91.2%; in the experiment with H4 [4], 70.67%; with H4 [5], 101.24%; with H4 [22], 585.87%. The Activity turned out to be 376.53% with H4 [23]; 71.55% in the experiment with H4 [18]; 105.85% in the experiment on H4 [6]; 114.97% with H4 [11]; 291.52% with H4 [25]. Further, in the experiment on H4 [24], the outcome was inactive.
